This is a sample that favours compounds with a hit; in the whole collection about 6.6% have one here.
HEK293 NFkB inh: inhibitors of PMA/ionomycin-induced NF-kB reporter, primary screen, antigen receptor NF-kB inhibitor project, cell-based, HEK-293 luciferase reporter, luminescence; HEK-293 NF-kB luciferase reporter; inhibition, % at 3 µM; 62,000 tested, 0.21% active; AID 465, 2006;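 active = inhibition above the mean of all tested compounds plus 3 SD, cut at about 40% in these data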
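System – HEK-293 cells with stable firefly luciferase reporter driven by four HIV NF-kB elements · Doses – one dose, 3 µM · Schedule – 1 h compound pre-incubation, 16 h PMA/ionomycin at 37 °C · Technique – luminescence from luciferase substrate reagent · Measure – percent inhibition normalized per plate to DMSO and reference-inhibitor controls · Replicates – tested once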
M1 ag: M1 muscarinic receptor agonists, primary screen, CHO-M1 cells, Fluo-4 calcium, agonist mode; Muscarinic acetylcholine receptor M1; Fluo-4 calcium fluorescence; active compounds read high; B-score at 10 µM; 64,000 tested, 3% active;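 active = fluorescence rise, raw or as B-score row- and column-corrected plate score, outside the 99.7% band of its plate's samples, either direction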
JNK3 inh: JNK3 kinase activity inhibitors, primary screen, biochemical, human, purified enzyme | Mitogen-activated protein kinase 10 (Homo sapiens), P53779 | HTS | inhibition, % at 8 µM | 60,000 tested, 0.61% active; in the data active = inhibition above about 17%
HER2 expr 66K: inhibitors of Her2 protein expression, primary screen, SKBR-3 cells, AlphaScreen, 66K library. Receptor tyrosine-protein kinase erbB-2 (Homo sapiens), P04626. SKBR-3 HER2 protein level, 18-24 h; active compounds read low. HER2 level % of control, % at 10 µM. 65,000 tested, 0.69% active. AID 645, 2007;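 active = HER2 level under 5% of the carrier-only control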;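 also: lower value means stronger loss of Her2 protein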
Target sequence (P04626 whole entry, looked up): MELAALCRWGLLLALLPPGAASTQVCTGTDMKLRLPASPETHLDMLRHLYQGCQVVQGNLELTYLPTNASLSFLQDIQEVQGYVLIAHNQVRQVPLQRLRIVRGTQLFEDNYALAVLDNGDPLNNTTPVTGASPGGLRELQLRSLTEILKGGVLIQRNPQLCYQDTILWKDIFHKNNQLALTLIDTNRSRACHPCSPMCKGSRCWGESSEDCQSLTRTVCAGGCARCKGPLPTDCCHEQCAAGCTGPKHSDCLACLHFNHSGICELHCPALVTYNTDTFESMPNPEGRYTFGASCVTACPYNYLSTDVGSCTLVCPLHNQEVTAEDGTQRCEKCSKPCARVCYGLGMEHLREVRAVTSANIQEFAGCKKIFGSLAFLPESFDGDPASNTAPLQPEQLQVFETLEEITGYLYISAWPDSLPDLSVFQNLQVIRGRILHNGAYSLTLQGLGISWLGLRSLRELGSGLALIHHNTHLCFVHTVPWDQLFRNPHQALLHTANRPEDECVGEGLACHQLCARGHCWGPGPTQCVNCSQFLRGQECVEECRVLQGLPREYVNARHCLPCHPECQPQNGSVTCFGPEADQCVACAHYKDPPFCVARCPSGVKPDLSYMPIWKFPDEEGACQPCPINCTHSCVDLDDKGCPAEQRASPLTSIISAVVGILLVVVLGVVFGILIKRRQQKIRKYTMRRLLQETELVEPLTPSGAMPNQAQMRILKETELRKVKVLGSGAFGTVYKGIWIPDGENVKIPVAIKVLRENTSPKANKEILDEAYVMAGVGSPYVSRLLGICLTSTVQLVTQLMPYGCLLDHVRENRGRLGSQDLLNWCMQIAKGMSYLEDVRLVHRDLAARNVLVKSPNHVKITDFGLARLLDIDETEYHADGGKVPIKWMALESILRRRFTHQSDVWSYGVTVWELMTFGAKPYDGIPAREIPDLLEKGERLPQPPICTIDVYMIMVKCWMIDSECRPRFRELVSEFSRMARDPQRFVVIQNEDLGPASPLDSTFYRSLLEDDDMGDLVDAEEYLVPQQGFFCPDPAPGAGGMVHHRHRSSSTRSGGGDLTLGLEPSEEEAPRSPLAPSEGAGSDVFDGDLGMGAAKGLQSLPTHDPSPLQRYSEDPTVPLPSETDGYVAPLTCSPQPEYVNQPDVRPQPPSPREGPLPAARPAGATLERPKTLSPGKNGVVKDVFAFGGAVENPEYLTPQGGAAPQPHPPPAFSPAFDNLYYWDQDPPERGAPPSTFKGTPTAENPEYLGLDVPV
BAP1 inh: inhibitors of BAP1 deubiquitinase, primary screen, biochemical, Ub-AMC fluorescence, kinetic; Ubiquitin carboxyl-terminal hydrolase BAP1 (Homo sapiens), Q92560; recombinant BAP1, Ub-AMC hydrolysis fluorescence kinetic; active compounds read low; calls only at 20 µM; 72,000 tested, 0.48% active;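 active = activity remaining at or below 50% of control, provided the compound also passes the data quality filters; inactive = the rest, including low values that fail the filters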
M1 antag: antagonists of rat M1 muscarinic receptor; Muscarinic acetylcholine receptor M1 (Rattus norvegicus), P08482; CHO-M1 cells, Fluo-4 calcium, ACh EC80 antagonist mode; active compounds read low; B-score at 10 µM; 64,000 tested, 3.4% active;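 active = calcium fluorescence response, raw or row-and-column corrected B-score, differing from the plate sample mean either way at a set confidence level, mostly lower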
M1 antag conf: rat M1 muscarinic receptor antagonists, confirmation, CHO cells, Fluo-4 calcium, duplicate; ACh EC80 antagonism; active compounds read low; AID 677, 2007; calcium response (max-min fluorescence) at 10 µM; shares compounds with M1 antag; 1,700 tested, 43% active;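 active = calcium response below the same-plate mean of wells given acetylcholine alone at its 80%-effect dose, minus 3 SD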
mGluR4 antag: human mGluR4 response to M1 antagonist hits, M1 allosteric modulator project, cell-based, antagonist mode, secondary assay 1; shares compounds with M1 antag; CHO-mGluR4 calcium flux, Fluo-4 fluorescence, glutamate EC80; active compounds read low; fluorescence response (max-min) at 10 µM; 1,700 tested, 0.9% active; AID 678, 2007;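 active = fluorescence response below the plate's average for near-maximal glutamate wells, less 3 SD of those wells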;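 also: raw unnormalized fluorescence span taken in the window right after glutamate addition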
Numbers stand for hits; i = inactive; nt = no result shown.

SMILES	HEK293 NFkB inh	M1 ag	JNK3 inh	HER2 expr 66K	BAP1 inh	M1 antag	M1 antag conf	mGluR4 antag
CCOC(=O)C1CCN(CC(O)COc2ccc(C(C)(C)CC)cc2)CC1 (configuration not stated)	i	i	nt	i	nt	-4.72	i	i
CCOC(=O)/C=C1\SCC(=O)N1CC(=O)Nc1ccc2c(c1)CCC2	i	i	i	i	i	-1.9	i	i
CC1(C)CN=C(NC2CCCCC2)S1	i	i	i	i	i	-4.8	459	i
CCCOc1ccc2oc(=O)c3c(c2c1)CCCN3C(=O)CN1CCCC(C(=O)OCC)C1 (configuration not stated)	i	i	i	i	i	-4.9	440	i
c1ccc2c(c1)[nH]c1c(N3CCCC3)ncnc12	i	i	i	i	i	-5.4	405	i
Cc1nnc(SCC(=O)Nc2nccs2)[nH]c1=O	i	i	i	i	i	-14	i	i
COc1c(C)cc(Br)cc1C(=O)O	i	i	i	i	i	-13	i	i
Cn1c(-c2cccc(Br)c2)cnc1NCc1cccnc1	i	i	i	i	i	-6.92	40.2	i
CCc1ccc2nc(N3CCN(C)CC3)c(C#N)cc2c1	i	i	i	i	i	i	nt	nt
Cn1c(C(=O)NCCN2CCN(Cc3ccccc3)CC2)cc2c(=O)n(C)c3ccccc3c21	i	i	i	i	i	-6.91	288	i
Cc1ccccc1C(=O)N1CCC(C(=O)Nc2ccc(F)cc2)CC1	i	i	i	i	i	-4.3	i	i
COc1cccc(C(c2nnnn2Cc2ccco2)N2CCN(c3cccc(C)c3C)CC2)c1OC (configuration not stated)	i	i	i	i	i	-4.28	i	i
O=C1C2=C(C(c3ccc(Cl)cc3)=NCCN2)C(c2ccc(Br)cc2)N1c1ccccc1 (configuration not stated)	nt	nt	nt	nt	i	nt	nt	nt
COc1cc(C(=O)N2CCN(C(=O)CCC3CCCC3)CC2)cc(OC)c1OC	nt	nt	nt	nt	i	nt	nt	nt
Cn1c(CN2CCCCC2)nc2cc(NC(=O)c3ccccc3)ccc21	i	i	i	i	i	-2.8	i	i
COc1ccc(C(=O)C(CN2CCCC2)c2ccccc2)cc1 (configuration not stated)	nt	i	i	-6.9	i	-7.4	239	i
O=c1c2c(nc3n1CCCCC3)-c1ccccc1CC21CCCC1	i	i	i	i	i	-8.2	314	i
CC1CCN(Cc2nc3c(c(=O)n(C)c(=O)n3C)n2Cc2c(F)cccc2Cl)CC1	i	i	i	i	i	i	nt	nt
CC(C)Cn1cc(I)c(=O)[nH]c1=O	nt	nt	nt	nt	i	nt	nt	nt
CCc1ccc(NC(=O)C2COc3ccccc3O2)cc1 (configuration not stated)	nt	nt	nt	nt	i	nt	nt	nt
CN(C)CCOC(=O)CCc1ccccc1	i	i	i	i	i	i	nt	nt
O=C1CSC(=S)N1c1cccc([N+](=O)[O-])c1	nt	nt	nt	nt	i	nt	nt	nt
Cc1cc(C)nc(SCc2nnc(SCC(=O)Nc3cc(C(F)(F)F)ccc3Cl)o2)n1	i	nt	i	i	i	nt	nt	nt
CCC1=NC(c2ccccc2OC)N(O)C1(C)C (configuration not stated)	i	i	i	i	i	-15.3	257	i
O=C1CC(O)(C(F)F)Oc2ccc3ccccc3c21 (configuration not stated)	i	i	i	i	i	-2.6	i	i
SMILES	HEK293 NFkB inh	M1 ag	JNK3 inh	HER2 expr 66K	BAP1 inh	M1 antag	M1 antag conf	mGluR4 antag
Cc1cc(C)nc(N2CCN(c3nc(C)cc(C)n3)CC2)n1	i	i	i	i	i	-7.67	i	i
CSc1nc2ccc([N+](=O)[O-])cc2o1	nt	nt	nt	nt	i	nt	nt	nt
COCC(C)n1c(C)cc(C(=O)COC(=O)c2c(C)nn(-c3ccccc3)c2C)c1C (configuration not stated)	i	i	i	i	i	i	nt	nt
COc1ccc(C2C(C(=O)N3CCOCC3)c3ccccc3C(=O)N2c2ccc(OC)cc2)cc1 (configuration not stated)	i	i	i	i	i	-13	i	i
Cc1ccc(C)c(OCCOCCN2CCOCC2)c1	i	i	i	i	i	i	nt	nt
Cc1ccc(C(=O)CC2(O)C(=O)N(C)c3ccc(Br)cc32)c(C)c1 (configuration not stated)	i	i	i	i	i	-2.2	i	i
COc1cccc(C(=O)N(Cc2cc3cc(C)ccc3[nH]c2=O)CC2CCCO2)c1 (configuration not stated)	i	nt	i	i	i	nt	nt	nt
Nc1c(S(=O)(=O)c2cccs2)c2nc3ccccc3nc2n1/N=C/c1cccc(O)c1	i	i	i	i	nt	-14	i	i
CC1CCCN(Cc2nc3c(c(=O)n(C)c(=O)n3C)n2Cc2c(F)cccc2Cl)C1 (configuration not stated)	i	i	i	i	i	-1	i	i
CCN(CC)c1ccc2c(C)c(-c3ccc(N)cc3)c(=O)oc2c1	nt	i	i	i	i	i	nt	nt
Cc1cccc(NC(=O)COc2ccc(C(C)C)cc2)c1	nt	nt	nt	nt	i	nt	nt	nt
CN1CCN(c2ccccc2NC(=O)Cc2cn(C)c3ccccc23)CC1	i	i	i	i	i	-0.744	522	i
Fc1cc(Br)ccc1Nc1nc2ccccc2n2nnnc12	i	i	i	i	i	i	nt	nt
COc1ccc(-c2ccc(-c3noc(C)n3)c(OC)n2)cc1	i	i	i	i	nt	i	nt	nt
CC1CCN(CCc2nc3cc(NS(=O)(=O)c4ccc(F)cc4)ccc3n2C)CC1	i	i	i	i	i	-4	405	i
CC(=O)N(Cc1ccccc1)c1ccc(C(=O)O)cc1	nt	i	i	i	i	-2	16	i
COC(=O)COc1ccc(S(=O)(=O)Nc2ccc(NC(C)=O)cc2)cc1C	i	i	i	i	i	-3.1	i	i
O=C(Nc1ccc(N2CCN(C(=O)c3ccco3)CC2)c(Cl)c1)c1cc2ccccc2o1	i	nt	i	i	nt	nt	nt	nt
COc1cccc(C(=O)Cn2c(=N)n(C)c3ccccc32)c1	i	i	i	i	i	-5	443	i
CCN=C1SC(C(N)=O)CC(=O)N1CC (configuration not stated)	i	i	i	i	i	-15.3	i	i
Clc1cc(Br)ccc1OCCn1ccnc1	i	i	i	i	i	-3.3	442	i
COc1ccc(OC)c(CNC(=O)C2CCN(C(=O)N(C)C)CC2)c1	i	i	i	i	i	-3.04	i	i

Assay outcomes from PubChem.
